AI-2 QS modul: Vibrio harveyi AI-2 quorum sensing modulation; Vibrio harveyi JMH597 AI-2 luminescence/OD600 ratio, 9 h; stronger effect = lower value; strain lacks LuxN and CqsS sensors; 0 = neutral-control median; activity change, % at 7.5 µM; 0.4% of 300,000 active; AID 2094; in the data active = activity change below about -75%, passing the limit was not always enough;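 note: luminescence divided by OD600 gain over 9 h not by final OD600 alone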
HIF activator: HIF pathway transcriptional activation. activation, % at 7.5 µM (by protocol). U2OS HRE-luciferase reporter, luminescence; normalized: DMSO 0%, desferrioxamine 100%. 0.32% of 300,000 active;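 active = mean activation of at least 10% of the iron chelator positive control signal, with at least half of replicates also reaching 10%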
ARNT TACC3 PPI: ARNT/TACC3 interaction disruption | Q9Y6A5 | AlphaScreen His-ARNT PAS-B/GST-TACC3 binding, luminescence; TACC3 fragment carries E629A point mutation | inhibition, % at 9.99 µM | 0.66% of 390,000 active | AID 623870;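 active = mean inhibition of replicates at least 50% and at least half of replicates each reaching 50%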;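 note: 0% = complete ARNT plus TACC3 wells and 100% = ARNT alone without TACC3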
T cruzi inh: T. cruzi replication inhibition | AID 1885 | inhibition, % (no concentration beside the values) | 1.4% of 300,000 active | T. cruzi beta-gal in NIH3T3, luminescence, 90 h;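 active = mean inhibition across valid replicates above about 55%, limit read from the data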;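 note: signal also drops with host cell toxicity which is not excluded here; 0% = plate median of DMSO wells and 100% = zero luminescence signal; higher percent means less beta-gal luminescence so fewer parasites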
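Material: NIH/3T3 host cells with β-galactosidase reporter T. cruzi; Input: 5,000 host fibroblasts per well; Medium: DMEM, 2% fetal bovine serum; Compound: 50 nL DMSO compound solution per well; Schedule: 3 h host attachment, then at least 90 h co-culture; Detection: luminescent β-galactosidase signal after 60 min lysis.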
Numbers without * were called inactive; ? = inconclusive; . = not tested or not shown. Sampled rows, rich in hits. Any-hit rate of the full collection: about 2%.

SMILES | AI-2 QS modul | HIF activator | ARNT TACC3 PPI | T cruzi inh
COc1ccc(NS(=O)(=O)c2cccc(NC(=O)CNC(C)=O)c2)cc1 | 15 | 0 | -2 | 2
O=C(CCc1ccccc1)Nc1ccnn1C1CCN(C/C=C/c2ccccc2)CC1 | 4 | 435* | 4 | 10
CN1CCN(S(=O)(=O)c2cnccc2N2CCN(c3cccc(Cl)c3)CC2)CC1 | 11 | 0 | 13 | 56*
C[C@H](CO)N1C[C@H](C)[C@@H](CN(C)S(C)(=O)=O)OCCCC[C@H](C)Oc2ccc(NC(=O)NC3CCCCC3)cc2C1=O | . | . | -6 | .
Cc1noc(C)c1S(=O)(=O)N(C)C[C@H]1Oc2ccc(NC(=O)C3CCCCC3)cc2CC(=O)N([C@H](C)CO)C[C@@H]1C | . | . | -1 | .
C[C@H](CO)N1C[C@H](C)[C@H](CN(C)C(=O)Nc2ccccc2)Oc2ncc(C#CC(C)(C)O)cc2C1=O | . | . | -4 | .
COc1ccc2[nH]c(CN3CCN(CCC(C)C)C(CCO)C3)c(C)c2c1 (stereo not given) | -6 | 0 | 7 | 61*
O=C(O)c1ccccc1NC(c1ccccc1)c1ccc2cccnc2c1O (stereo not given) | . | . | -23 | .
O=C(CCCn1cnc([N+](=O)[O-])n1)Nc1ccc(Cl)cc1Cl | 23 | 0 | . | 58*
CCOC(=O)Nc1cc2c(c(N)n1)N=C(c1ccccc1)CN2 | . | . | 8.7* | .
CC(C)NC(=O)Nc1ccc2c(c1)C(=O)N([C@@H](C)CO)C[C@H](C)[C@H](CN(C)Cc1ccc(Cl)c(Cl)c1)OCCCC[C@@H](C)O2 | . | . | -5 | .
Fc1ccccc1COc1ccc(Br)cc1CNCc1ccncc1 | 9 | -1 | -3 | 50
Cc1ccccc1NC(=O)CN(C)S(=O)(=O)c1ccc(-c2ccc(=O)[nH]n2)s1 | 10 | 519* | -1 | 10
CCN(CC)CCN1c2ccccc2Sc2ccccc21 | 23 | -1 | 3 | 18
O=C(NCC1CC1)[C@H]1[C@H](CO)[C@H]2Cn3c(ccc(C4=CCCCC4)c3=O)[C@@H]1N2 | . | . | 5 | .
C[C@@H]1CN([C@H](C)CO)C(=O)Cc2cc(NC(=O)Nc3ccc(F)cc3)ccc2O[C@@H]1CN(C)S(=O)(=O)c1ccccc1 | . | . | 0 | .
COc1ccccc1NC(c1cccnc1)c1ccc2cccnc2c1O (stereo not given) | 20 | 12* | -6 | 40
COc1ccc(S(=O)(=O)N(C)C[C@@H]2OCCCC[C@H](C)Oc3ccc(NC(=O)Nc4ccccc4)cc3C(=O)N([C@H](C)CO)C[C@@H]2C)cc1 | . | . | -18 | .
C[C@H]1CN([C@@H](C)CO)C(=O)c2cc(NS(=O)(=O)c3cn(C)cn3)ccc2O[C@H]1CN(C)C(=O)Nc1ccc(C(F)(F)F)cc1 | . | . | -6 | .
COc1ccccc1NC(=O)/C=C1\NC(=O)CS1 | 1 | -27 | 10 | 1
C=CCNC(=S)NNC(=O)c1cccn(Cc2ccc(Cl)cc2)c1=O | 39 | 0 | 52* | -16
COc1ccc(CN2CCCC(CO)(Cc3cccc(Cl)c3)C2)cc1OC (stereo not given) | 12 | 1 | 0 | 55*
COc1ccc(S(=O)(=O)N(C)C[C@H]2Oc3ncc(C#CC4(O)CCCC4)cc3C(=O)N([C@H](C)CO)C[C@@H]2C)cc1 | . | . | 39* | .
CCN(CC)c1ccc(NC(=O)Cn2cc3c(n2)CCC(C)C3)c(C)c1 (stereo not given) | 20 | 0 | 49* | -10
COc1ccc(CC(=O)OCC(=O)Nc2ccc(C(=O)Nc3ccc(OC)cc3)cc2)cc1 | 27 | 1 | 1 | 9
SMILES | AI-2 QS modul | HIF activator | ARNT TACC3 PPI | T cruzi inh
CCN(CC)c1nc(-c2ccccc2)ncc1S(=O)(=O)c1ccc(C)cc1 | 10 | -1 | -1 | 58*
C#CCn1c(=NC(=O)c2ccc(S(=O)(=O)N3CCCc4ccccc43)cc2)sc2cc(S(N)(=O)=O)ccc21 | 1 | -1 | -19 | 55*
S=C(Nc1ccc(Cl)cc1)c1nc2ccccc2[nH]1 | -10 | 2 | 4 | 47
COc1cccc(S(=O)(=O)Nc2ccc3c(c2)[C@H]2C[C@@H](CC(=O)N4CCCCC4)O[C@@H](CO)[C@H]2O3)c1 | . | . | 0 | .
O=C(N[C@@H]1C=C[C@@H](CC(=O)N2CCCCC2)O[C@H]1CO)c1cccc(F)c1 | . | . | -10 | .
O=C(C[C@H]1CC[C@@H]2[C@H](COC[C@H](O)CN2Cc2ccc(Oc3ccccc3)cc2)O1)N1CCOCC1 | . | . | 9 | .
O=C(CNc1ccccc1)N/N=C/c1ccc([N+](=O)[O-])o1 | ? | 0 | 1 | 64*
Cn1nc(C(=O)Nc2cccnc2)c2ccccc2c1=O | 11 | 0 | 46* | -6
COc1ccc2nc(SCC(=O)Nc3ccc(S(=O)(=O)N4CCCC4)cc3)c(C#N)cc2c1 | 16 | 0 | -7 | 28
C[C@H]1CN([C@@H](C)CO)C(=O)c2cc(-c3ccc(C#N)cc3)cnc2O[C@H]1CN(C)C(=O)Nc1ccccc1 | . | . | -4 | .
Cc1ccc(-n2cccc2C(=S)N=P(N(C)C)(N(C)C)N(C)C)cc1 | -1 | 0 | 6 | 59*
COc1cc(C2CC(=O)NC(SCC(=O)Nc3ccccc3C)=C2C#N)ccc1O (stereo not given) | 19 | 0 | 68* | .
CN(Cc1ccccc1)C1=CC(=[N+]2CCCC2)CC(C)(C)C1 | 2 | 1 | 5 | 64*
COc1ccc(-n2cc(CN(C)CCO)c(-c3cccc(F)c3)n2)cc1 | 30 | 0 | -19 | 16
COc1ccccc1C1NC=C([N+](=O)[O-])C=C1[N+](=O)[O-] (stereo not given) | 29 | 0 | . | 78*
O=C(O)c1ccccc1C(=O)Nc1ccccc1 | 10 | 1 | -13 | -10
COC(=O)[C@@]12CCCCN1[C@H](c1ccc(-c3cccc(Cl)c3)c(OC)c1)[C@@H]1C(=O)N(C)C(=O)[C@@H]12 | 10 | -2 | -7 | 56*
NC(=O)c1ccnc2c(O)cccc12 | . | . | 73* | .
Cc1ccnc(NS(=O)(=O)c2ccc(NC(=O)c3ccc([N+](=O)[O-])s3)cc2)n1 | 38 | -1 | -5 | 67*
COc1ccccc1C(=O)NC(=Nc1nc2ccccc2o1)NC(=O)c1ccccc1OC | 17 | 1 | -29 | 71*
O=c1cc(-c2ccccc2)cc(-c2ccccc2)n1O | -82* | -1 | 12 | -22
COc1cc(OC)cc(C(=O)NNC(=S)NC(=O)c2cccnc2)c1 | 91 | 1 | 8 | -9
Clc1ccc(-c2c[n+](Cc3cccc(Cl)c3)c3n2CCC3)cc1 | 13 | 0 | -5 | 60*
O=C(Nc1cccc(-c2cn3cccnc3n2)c1)c1ccco1 | 18 | 0 | 22 | 68*
Cc1ccccc1/C=N/N1C(=O)CSC1=S | 22 | 1 | 39* | -5
O=C(NC1CCCC1)C(c1ccncc1)N(Cc1ccccc1)C(=O)c1ccc(-c2ccccc2)[nH]1 (stereo not given) | 5 | 2 | -3 | 61*
C/C(N)=C(/C#N)C(=O)CSc1nc2cc(Cl)ccc2c(=O)n1Cc1ccco1 | 16 | -1 | . | 59*
Cc1cccnc1NC(=O)c1ccc(Br)o1 | 2 | 0 | -3 | -3
Cc1nc(NCC2CC2)c2nnn(Cc3ccccc3)c2n1 | 14 | 1 | -15 | 3

Compound activity (PubChem)
